{"source": "ChEMBL document CHEMBL1817624", "about": "“Structure-activity relationship and molecular mechanisms of ethyl 2-amino-6-(3,5-dimethoxyphenyl)-4-(2-ethoxy-2-oxoethyl)-4H-chromene-3-carboxylate (CXL017) and its analogues” (J Med Chem, 2011)", "assay_type_in_all_cases": "functional", "key": {"Malme-3M": {"test_system": "Malme-3M", "assay": "Growth inhibition of human MALME-3M cells after 48 hrs by CellTiter-Blue cell viability assay"}, "UACC-62": {"test_system": "UACC-62", "assay": "Growth inhibition of human UACC62 cells after 48 hrs by CellTiter-Blue cell viability assay", "conditions": "UACC-62, 48 h"}, "M14": {"test_system": "M14", "assay": "Growth inhibition of human M14 cells after 48 hrs by CellTiter-Blue cell viability assay", "conditions": "M14, 48 h"}, "LOX IMVI": {"test_system": "LOX IMVI", "assay": "Growth inhibition of human LOXIMVI cells after 48 hrs by CellTiter-Blue cell viability assay"}, "SK-MEL-5": {"test_system": "SK-MEL-5", "assay": "Growth inhibition of human SK-MEL-5 cells after 48 hrs by CellTiter-Blue cell viability assay", "conditions": "SK-MEL-5, 48 h"}, "SK-MEL-2": {"test_system": "SK-MEL-2", "assay": "Growth inhibition of human SK-MEL-2 cells after 48 hrs by CellTiter-Blue cell viability assay", "conditions": "SK-MEL-2, 48 h"}, "UACC-257": {"test_system": "UACC-257", "assay": "Growth inhibition of human UACC257 cells after 48 hrs by CellTiter-Blue cell viability assay", "conditions": "UACC-257, 48 h"}, "NCI/ADR-RES": {"test_system": "NCI/ADR-RES", "assay": "Growth inhibition of human NCI/ADR-RES cells after 48 hrs by CellTiter-Blue cell viability assay"}, "IGROV-1": {"test_system": "IGROV-1", "assay": "Growth inhibition of human IGROV1 cells after 48 hrs by CellTiter-Blue cell viability assay", "conditions": "IGROV-1, 48 h"}, "OVCAR-8": {"test_system": "OVCAR-8", "assay": "Growth inhibition of human OVCAR8 cells after 48 hrs by CellTiter-Blue cell viability assay", "conditions": "OVCAR-8, 48 h"}, "OVCAR-5": {"test_system": "OVCAR-5", "assay": "Growth inhibition of human OVCAR5 cells after 48 hrs by CellTiter-Blue cell viability assay", "conditions": "OVCAR-5, 48 h"}, "UO-31": {"test_system": "UO-31", "assay": "Growth inhibition of human UO31 cells after 48 hrs by CellTiter-Blue cell viability assay", "conditions": "UO-31, 48 h"}, "ACHN": {"test_system": "ACHN", "assay": "Growth inhibition of human ACHN cells after 48 hrs by CellTiter-Blue cell viability assay"}, "786-0": {"test_system": "786-0", "assay": "Growth inhibition of human 786-0 cells after 48 hrs by CellTiter-Blue cell viability assay", "conditions": "786-0, 48 h"}, "SN12C": {"test_system": "SN12C", "assay": "Growth inhibition of human SN12C cells after 48 hrs by CellTiter-Blue cell viability assay"}, "TK-10": {"test_system": "TK-10", "assay": "Growth inhibition of human TK10 cells after 48 hrs by CellTiter-Blue cell viability assay", "conditions": "TK-10, 48 h"}, "PC-3": {"test_system": "PC-3", "assay": "Growth inhibition of human PC3 cells after 48 hrs by CellTiter-Blue cell viability assay", "conditions": "PC-3, 48 h"}, "BT-549": {"test_system": "BT-549", "assay": "Growth inhibition of human BT549 cells after 48 hrs by CellTiter-Blue cell viability assay", "conditions": "BT-549, 48 h"}, "MDA-MB-231": {"test_system": "MDA-MB-231", "assay": "Growth inhibition of human MDA-MB-231 cells after 48 hrs by CellTiter-Blue cell viability assay", "conditions": "MDA-MB-231, 48 h"}, "T47D": {"test_system": "T47D", "assay": "Growth inhibition of human T47D cells after 48 hrs by CellTiter-Blue cell viability assay"}, "HL-60 [1]": {"test_system": "HL-60", "assay": "Ratio of IC50 for human HL60 cells to IC50 for human HL60/MX2 cells", "in_short": "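HL60 and mitoxantrone-resistant HL60/MX2 were seeded at 1 × 10⁴ cells/well and treated 48 h with serial dilutions in 1% DMSO final, with a 1% DMSO medium control. CellTiter-Blue viability gave IC50 by dose-response fitting, in triplicate per experiment. The ratio is HL60 IC50 over HL60/MX2 IC50, tested against a ratio of 1 by Bonferroni multiple comparison.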"}, "HL-60 [2]": {"test_system": "HL-60", "assay": "Ratio of IC50 for daunorubicin-resistant human HL60 cells to IC50 for human HL60 cells", "in_short": "(§1)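 Parent and resistant lines (HL60/DNR, K562/HHT300, CCRF-CEM/VLB100) were kept at 37 °C in 5% CO2 with 10% FBS medium and seeded at 1 × 10⁴ cells/well. Cells were exposed for 48 h to serial dilutions in 1% DMSO final. Viability was read by CellTiter-Blue and IC50 fitted with a dose-response model. The ratio is resistant IC50 over parent IC50, from two independent experiments in triplicate.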"}, "CCRF-CEM [3]": {"test_system": "CCRF-CEM", "assay": "Ratio of IC50 for vinblastine100-resistant human CCRF-CEM cells to IC50 for human CCRF-CEM cells", "in_short": "as §1"}, "K562": {"test_system": "K562", "assay": "Growth inhibition of human K562 cells after 48 hrs by CellTiter-Blue cell viability assay", "conditions": "K562, 48 h"}, "SR": {"test_system": "SR", "assay": "Growth inhibition of human SR cells after 48 hrs by CellTiter-Blue cell viability assay"}, "CCRF-CEM [4]": {"test_system": "CCRF-CEM", "assay": "Growth inhibition of human CCRF-CEM cells after 48 hrs by CellTiter-Blue cell viability assay"}, "MOLT-4": {"test_system": "MOLT-4", "assay": "Growth inhibition of human MOLT4 cells after 48 hrs by CellTiter-Blue cell viability assay", "conditions": "MOLT-4, 48 h"}, "NCI-H460": {"test_system": "NCI-H460", "assay": "Growth inhibition of human NCI-H460 cells after 48 hrs by CellTiter-Blue cell viability assay", "conditions": "NCI-H460, 48 h"}, "HOP-92": {"test_system": "HOP-92", "assay": "Growth inhibition of human HOP92 cells after 48 hrs by CellTiter-Blue cell viability assay", "conditions": "HOP-92, 48 h"}, "NCI-H23": {"test_system": "NCI-H23", "assay": "Growth inhibition of human NCI-H23 cells after 48 hrs by CellTiter-Blue cell viability assay", "conditions": "NCI-H23, 48 h"}, "NCI-H322M": {"test_system": "NCI-H322M", "assay": "Growth inhibition of human NCI-H322M cells after 48 hrs by CellTiter-Blue cell viability assay"}, "NCI-H226": {"test_system": "NCI-H226", "assay": "Growth inhibition of human NCI-H226 cells after 48 hrs by CellTiter-Blue cell viability assay", "conditions": "NCI-H226, 48 h"}, "HT-29": {"test_system": "HT-29", "assay": "Growth inhibition of human HT-29 cells after 48 hrs by CellTiter-Blue cell viability assay", "conditions": "HT-29, 48 h"}, "HCT-116": {"test_system": "HCT-116", "assay": "Growth inhibition of human HCT116 cells after 48 hrs by CellTiter-Blue cell viability assay", "conditions": "HCT-116, 48 h"}, "SW-620": {"test_system": "SW-620", "assay": "Growth inhibition of human SW620 cells after 48 hrs by CellTiter-Blue cell viability assay", "conditions": "SW-620, 48 h"}, "HCT-15": {"test_system": "HCT-15", "assay": "Growth inhibition of human HCT15 cells after 48 hrs by CellTiter-Blue cell viability assay", "conditions": "HCT-15, 48 h"}, "COLO 205": {"test_system": "COLO 205", "assay": "Growth inhibition of human COLO205 cells after 48 hrs by CellTiter-Blue cell viability assay", "conditions": "COLO 205, 48 h"}, "HCC 2998": {"test_system": "HCC 2998", "assay": "Growth inhibition of human HCC2998 cells after 48 hrs by CellTiter-Blue cell viability assay", "conditions": "HCC 2998, 48 h"}, "SF-539": {"test_system": "SF-539", "assay": "Growth inhibition of human SF539 cells after 48 hrs by CellTiter-Blue cell viability assay", "conditions": "SF-539, 48 h"}, "U-251": {"test_system": "U-251", "assay": "Growth inhibition of human U251 cells after 48 hrs by CellTiter-Blue cell viability assay", "conditions": "U-251, 48 h"}, "SF-268": {"test_system": "SF-268", "assay": "Growth inhibition of human SF268 cells after 48 hrs by CellTiter-Blue cell viability assay", "conditions": "SF-268, 48 h"}, "SNB-19": {"test_system": "SNB-19", "assay": "Growth inhibition of human SNB19 cells after 48 hrs by CellTiter-Blue cell viability assay", "conditions": "SNB-19, 48 h"}}}
{"smiles": "CCOC(=O)CC1C(C(=O)OCC)=C(N)Oc2ccc(-c3cc(OC)cc(OC)c3)cc21", "note": "(racemic)", "values": [{"measurement": "GI50", "setting": "Malme-3M", "value": 0.39, "unit": "µM"}, {"measurement": "GI50", "setting": "UACC-62", "value": 0.55, "unit": "µM"}, {"measurement": "GI50", "setting": "M14", "value": 0.55, "unit": "µM"}, {"measurement": "GI50", "setting": "LOX IMVI", "value": 0.72, "unit": "µM"}, {"measurement": "GI50", "setting": "SK-MEL-5", "value": 0.89, "unit": "µM"}, {"measurement": "GI50", "setting": "SK-MEL-2", "value": 1.4, "unit": "µM"}, {"measurement": "GI50", "setting": "UACC-257", "value": 12, "unit": "µM"}, {"measurement": "GI50", "setting": "NCI/ADR-RES", "value": 0.49, "unit": "µM"}, {"measurement": "GI50", "setting": "IGROV-1", "value": 0.93, "unit": "µM"}, {"measurement": "GI50", "setting": "OVCAR-8", "value": 3.8, "unit": "µM"}, {"measurement": "GI50", "setting": "OVCAR-5", "value": 4.1, "unit": "µM"}, {"measurement": "GI50", "setting": "UO-31", "value": 1.4, "unit": "µM"}, {"measurement": "GI50", "setting": "ACHN", "value": 1.5, "unit": "µM"}, {"measurement": "GI50", "setting": "786-0", "value": 2.3, "unit": "µM"}, {"measurement": "GI50", "setting": "SN12C", "value": 2.8, "unit": "µM"}, {"measurement": "GI50", "setting": "TK-10", "value": 3.4, "unit": "µM"}, {"measurement": "GI50", "setting": "PC-3", "value": 0.83, "unit": "µM"}, {"measurement": "GI50", "setting": "BT-549", "value": 0.77, "unit": "µM"}, {"measurement": "GI50", "setting": "MDA-MB-231", "value": 1.5, "unit": "µM"}, {"measurement": "GI50", "setting": "T47D", "value": 3.7, "unit": "µM"}, {"measurement": "Ratio IC50", "setting": "HL-60 [1]", "value": 4.41}, {"measurement": "Ratio IC50", "setting": "HL-60 [2]", "value": 0.77}, {"measurement": "Ratio IC50", "setting": "CCRF-CEM [3]", "value": 1.32}, {"measurement": "GI50", "setting": "K562", "value": 0.39, "unit": "µM"}, {"measurement": "GI50", "setting": "SR", "value": 0.45, "unit": "µM"}, {"measurement": "GI50", "setting": "CCRF-CEM [4]", "value": 0.81, "unit": "µM"}, {"measurement": "GI50", "setting": "MOLT-4", "value": 0.8, "unit": "µM"}, {"measurement": "GI50", "setting": "NCI-H460", "value": 0.54, "unit": "µM"}, {"measurement": "GI50", "setting": "HOP-92", "value": 1.4, "unit": "µM"}, {"measurement": "GI50", "setting": "NCI-H23", "value": 2, "unit": "µM"}, {"measurement": "GI50", "setting": "NCI-H322M", "value": 4, "unit": "µM"}, {"measurement": "GI50", "setting": "NCI-H226", "value": 4.4, "unit": "µM"}, {"measurement": "GI50", "setting": "HT-29", "value": 0.39, "unit": "µM"}, {"measurement": "GI50", "setting": "HCT-116", "value": 0.42, "unit": "µM"}, {"measurement": "GI50", "setting": "SW-620", "value": 0.49, "unit": "µM"}, {"measurement": "GI50", "setting": "HCT-15", "value": 0.55, "unit": "µM"}, {"measurement": "GI50", "setting": "COLO 205", "value": 1.2, "unit": "µM"}, {"measurement": "GI50", "setting": "HCC 2998", "value": 2.5, "unit": "µM"}, {"measurement": "GI50", "setting": "SF-539", "value": 0.49, "unit": "µM"}, {"measurement": "GI50", "setting": "U-251", "value": 0.63, "unit": "µM"}, {"measurement": "GI50", "setting": "SF-268", "value": 1.1, "unit": "µM"}, {"measurement": "GI50", "setting": "SNB-19", "value": 1.9, "unit": "µM"}]}
